Measurements of several laboratories.
Each line is one published result; the experiments were not run side by side.
Target: Mitogen-activated protein kinase 15 (MAPK15, Homo sapiens, UniProt Q8TD08)
One construct used (Q8TD08 1-544): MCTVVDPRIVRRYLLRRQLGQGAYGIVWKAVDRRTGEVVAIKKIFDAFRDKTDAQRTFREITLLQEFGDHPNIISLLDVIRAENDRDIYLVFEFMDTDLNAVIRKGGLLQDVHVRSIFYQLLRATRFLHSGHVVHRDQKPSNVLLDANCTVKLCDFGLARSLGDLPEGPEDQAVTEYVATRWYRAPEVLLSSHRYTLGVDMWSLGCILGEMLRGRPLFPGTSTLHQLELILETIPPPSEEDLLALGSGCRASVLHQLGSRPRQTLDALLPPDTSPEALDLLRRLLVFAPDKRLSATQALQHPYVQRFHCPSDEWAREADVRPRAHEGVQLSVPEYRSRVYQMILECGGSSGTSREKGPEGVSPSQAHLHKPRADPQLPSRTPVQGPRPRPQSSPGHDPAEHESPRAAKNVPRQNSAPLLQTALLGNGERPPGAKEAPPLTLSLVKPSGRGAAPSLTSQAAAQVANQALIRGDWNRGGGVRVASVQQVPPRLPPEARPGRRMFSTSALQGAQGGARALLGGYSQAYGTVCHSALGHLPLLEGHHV

SMILES	effect on	action	technique	concentration	quantity	result
Cn1cnc(Br)c1C1=CN(c2ncnc3[nH]cnc23)CCS1	enzyme activity	inhibitor	radiometric	50 nM	inhibition	17.1%
Cn1c(=O)n(-c2ccc(C(C)(C)C#N)cc2)c2c3cc(-c4cnc5ccccc5c4)ccc3ncc21	enzyme activity	inhibitor	–	10 µM	remaining activity	94%
Nc1nc(Nc2ccc(S(N)(=O)=O)cc2)sc1C(=O)c1ccccc1[N+](=O)[O-]	enzyme activity	inhibitor	–	0.1 µM	inhibition	73 to 75%
Nc1ncnc2occ(-c3ccc(NC(=O)Nc4cc(C(F)(F)F)ccc4F)cc3)c12	cell-free assay	inhibitor	–	20 µM	remaining signal	0.1%
O=C(Nc1cnn(-c2csc(C(=O)NC3COC3)c2)c1)Nc1c(F)cccc1Cl	enzyme activity	inhibitor	–	5 µM	remaining activity	108%
CC(C)(C)c1nc(-c2cccc(NS(=O)(=O)c3c(F)cccc3F)c2F)c(-c2ccnc(N)n2)s1	enzyme activity	inhibitor	radiometric	1 µM	remaining activity	80%
CO[C@@H](C)c1c(Nc2ccc([C@@H](N(C)C(=O)C3CCS(=O)(=O)CC3)C(F)(F)F)cc2)cnc2cc(Cl)nn12	cell-free assay	–	competition with immobilised ligand	1 µM	remaining binding	81%
FC(F)(F)Oc1cccc(-c2cnc3ccc(-c4ccncc4)nn23)c1	enzyme activity	inhibitor	radiometric	1 µM	activity vs control	29%
CS(=O)(=O)c1cc(C2(NC(=O)c3cncc4c3cnn4-c3ccc(F)cc3)CC2)ccn1	cell-free assay	–	competition with immobilised ligand	1 µM	remaining binding	100%
Nc1nc(Nc2ccccc2)sc1C(=O)c1c(F)cccc1F	enzyme activity	inhibitor	–	10 µM	remaining activity	14%
CCC(=N\O)/C(C)=C/c1ccc(F)cc1	cell-free assay	–	competition with immobilised ligand	1 µM	remaining binding	95%
Cc1ccc(C(=O)Nc2ccc(CN3CCN(C)CC3)c(C(F)(F)F)c2)cc1C#Cc1cnc2cccnn12	enzyme activity	inhibitor	–	23.5 nM	remaining activity	77%
Cc1c[nH]c2nccc(Oc3c(F)cc(Nc4cc(Cl)nc(N)n4)cc3F)c12	cell-free assay	–	competition with immobilised ligand	0.1 µM	remaining binding	100%
CC(C)(C)C(=O)c1sc(NC2CCCCC2)nc1N	enzyme activity	inhibitor	–	10 µM	remaining activity	43%
